The values that follow come from ChEMBL document CHEMBL1144854, “Synthesis and biological evaluation of novel 6-substituted 5-alkyl-2-(arylcarbonylmethylthio)pyrimidin-4(3H)-ones as potent non-nucleoside HIV-1 reverse transcriptase inhibitors” (Bioorg Med Chem, 2008).

The source made the active and inactive calls. The rule behind the calls is not given here.

The test system of data set [1] is Human immunodeficiency virus 1. Briefly: Antiviral activity against HIV1 3B infected in MT4 cells by MTT. To be noted: Human immunodeficiency virus 1, 3B. In kind it is functional, organism-based. Put shortly: (§1)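 MT-4 cells at 1 × 10^5 cells/mL were infected at MOI 0.02 with virus stocks pre-titrated in MT-4 cells (CCID50) and immediately plated onto serial compound dilutions. Compound stocks were 50 mM in DMSO. Viable cells were counted by MTT after 4 days at 37 °C. EC50 is the concentration giving 50% protection from viral cytopathicity, as the mean of ≥2 separate experiments.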

For data set [2], the system named is Human immunodeficiency virus 2. In words: Antiviral activity against HIV2 ROD infected in MT4 cells by MTT. In kind it is functional, organism-based. To be noted: Human immunodeficiency virus 2, ROD. In a few lines: as §1
Data set [3] is described as follows: Cytotoxicity against human MT4 cells. In kind it is cell-based. Put shortly:
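Uninfected MT-4 cells were run in parallel with the antiviral plates: serial compound concentrations from 50 mM DMSO stocks, 4 days at 37 °C, viability by MTT. CC50 is the concentration cutting viability by 50%, as the mean of ≥2 separate experiments.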

Data set [4] can be described thus: Selectivity index, ratio of CC50 for human MT4 cells to EC50 for HIV1 3B. The class given is functional.
In data set [5] the test system is Human immunodeficiency virus 1. Briefly: Antiviral activity against HIV1 RES056 infected in MT4 cells by MTT. The class given is functional, organism-based. To be noted: Human immunodeficiency virus 1, RES056, MT4. Put shortly:
as §1

A short description of data set [6]: Selectivity index, ratio of CC50 for human MT4 cells to EC50 for HIV1 RES056.
The subject of data set [7] is MT4. Described as above.

Take `CCc1c(Cc2ccc(-c3ccccc3)cc2)nc(SCC(=O)c2ccc(OC)cc2)[nH]c1=O`: the concentration giving a half-maximal response (EC50) was > 266000 nM in data set [1] and > 266 µM in data set [2]. Besides, the CC50 in data set [3] was > 266 µM.

With `Cc1c(Cc2cccc3ccccc23)nc(SCC(=O)c2ccccc2)[nH]c1=O`, the EC50 in data set [1] was 220 nM; in data set [2], ≥ 42.2 µM. For the same compound, in data set [3], the CC50 is ≥ 305 µM. The “Ratio CC50/EC50” value in data set [4] is “>=1386”.

As for `CCc1c(Cc2cc(C(F)(F)F)cc(C(F)(F)F)c2)nc(SCC(=O)c2ccc(OC)cc2)[nH]c1=O`, the EC50 was 790 nM in data set [1] and > 236 µM in data set [2]. For the same compound, the CC50 in data set [3] is > 236 µM. Moreover, the “Ratio CC50/EC50” value in data set [4] is >299.

For the compound `O=C1Nc2ccc(Cl)cc2C(C#CC2CC2)(C(F)(F)F)O1` (single isomer, unassigned) [EFAVIRENZ], in data set [3], the half-maximal cytotoxic concentration (CC50) was > 6.34 µM.

For the compound `CCc1c(Cc2ccc(Br)cc2)nc(SCC(=O)c2ccc(OC)cc2)[nH]c1=O`, the results for the 50% effective concentration (EC50) in data set [1] and in data set [2] were 7940 nM and > 264 µM, respectively. In data set [3], the cytotoxic concentration (CC50) is > 264 µM. Further, the “Ratio CC50/EC50” value in data set [4] is >33.

`Cc1cn([C@H]2C[C@H](N=[N+]=[N-])[C@@H](CO)O2)c(=O)[nH]c1=O` [ZIDOVUDINE]: the results for the EC50 in data set [1] and in data set [5] were 5 nM and 0.006 µM, respectively. Moreover, the CC50 in data set [3] is > 93.5 µM. The “Ratio CC50/EC50” value in data set [4] is recorded as >17990; in data set [6] it was >15592.

`CCc1c(Cc2cc(C)cc(C)c2)nc(SCC(=O)c2ccccc2)[nH]c1=O`: the EC50 turned out to be 10 nM in data set [1], 154 µM in data set [2] and 19.8 µM in data set [5]. For the same compound, the 50% cytotoxic concentration (CC50) in data set [3] is > 318 µM. Besides, the “Ratio CC50/EC50” value in data set [4] is reported as >31800; in data set [6], >16.

Consider `COc1ccc(C(=O)CSc2nc(Cc3cccc(O)c3)c(C)c(=O)[nH]2)cc1`, for which the figures for the concentration giving a half-maximal response (EC50) in data set [1] and in data set [2] were 4440 nM and > 59 µM, respectively. In data set [3], this compound registered a CC50 of 70 µM. In data set [4], the “Ratio CC50/EC50” value is listed as 16.

As to `COc1ccc(C(=O)CSc2nc(Cc3cc(C)cc(C)c3)c(C)c(=O)[nH]2)cc1`, the EC50 in data set [1] is 54 nM; in data set [2] it was 60.6 µM; in data set [5], > 308 µM. Also, the CC50 in data set [3] was > 308 µM. Moreover, the “Ratio CC50/EC50” value in data set [4] was >5704. In data set [7], the outcome was inactive.

As for `CCc1c(C(c2ccccc2)c2ccccc2)nc(SCC(=O)c2ccc(OC)cc2)[nH]c1=O`, the half-maximal effective concentration (EC50) is 3490 nM in data set [1] and > 266 µM in data set [2]. In data set [3], the CC50 was > 266 µM. For the same compound, the “Ratio CC50/EC50” value in data set [4] was >76.

With `COc1ccc(C(=O)CSc2nc(C(c3ccccc3)c3ccccc3)c(C)c(=O)[nH]2)cc1`, the figures for the half-maximal effective concentration (EC50) in data set [1] and in data set [2] were 1380 nM and > 274 µM, respectively. Moreover, in data set [3], the half-maximal cytotoxic concentration (CC50) is > 274 µM. In data set [4], the “Ratio CC50/EC50” value was >199.

As for `COc1ccc(C(=O)CSc2nc(Cc3cccc(Br)c3)c(C)c(=O)[nH]2)cc1`, the values for the EC50 in data set [1] and in data set [2] were 890 nM and 203 µM, respectively. The CC50 in data set [3] is ≥ 196 µM. Further, in data set [4], the “Ratio CC50/EC50” value is recorded as “>=220”.

For `CCc1c(Cc2ccccc2Br)nc(SCC(=O)c2ccc(OC)cc2)[nH]c1=O`, the results for the concentration for a half-maximal effect (EC50) in data set [1] and in data set [2] were 40 nM and > 187 µM, respectively. The CC50 in data set [3] turned out to be 187 µM. The “Ratio CC50/EC50” value in data set [4] was determined as 4675.

Regarding `COc1ccc(C(=O)CSc2nc(Cc3ccccc3Br)c(C)c(=O)[nH]2)cc1`, the concentration giving a half-maximal response (EC50) in data set [1] was 630 nM; in data set [2], > 272 µM. The cytotoxic concentration (CC50) in data set [3] was > 272 µM. Besides, in data set [4], the “Ratio CC50/EC50” value was >432.

As to `CCc1c(Cc2cccc(Br)c2)nc(SCC(=O)c2ccc(OC)cc2)[nH]c1=O`, the EC50 in data set [1] was 160 nM; in data set [2], > 142 µM. In data set [3], this compound yielded a CC50 of 142 µM. The “Ratio CC50/EC50” value in data set [4] amounted to 887.

For the compound `CC(C)Nc1cccnc1N1CCN(C(=O)c2cc3cc(NS(C)(=O)=O)ccc3[nH]2)CC1` [DELAVIRDINE], the 50% effective concentration (EC50) was 72 nM in data set [1] and > 3.62 µM in data set [5]. Further, the CC50 in data set [3] is > 3.62 µM. Also, in data set [4], the “Ratio CC50/EC50” value is reported as >50.

As for `COc1ccc(C(=O)CSc2nc(Cc3cc(C(F)(F)F)cc(C(F)(F)F)c3)c(C)c(=O)[nH]2)cc1`, the concentration giving a half-maximal response (EC50) in data set [1] was 46100 nM; in data set [2], > 242 µM. For the same compound, the CC50 in data set [3] was > 242 µM. In data set [4], the “Ratio CC50/EC50” value was >5.

Consider `COc1ccc(C(=O)CSc2nc(Cc3ccc(Br)cc3)c(C)c(=O)[nH]2)cc1`, for which the figures for the EC50 in data set [1] and in data set [2] were 8970 nM and ≥ 226 µM, respectively. Moreover, the cytotoxic concentration (CC50) in data set [3] is > 272 µM. Besides, the “Ratio CC50/EC50” value in data set [4] is >30.

On to `COc1ccc(C(=O)CSc2nc(Cc3c(Cl)cccc3Cl)c(C)c(=O)[nH]2)cc1`, for which the EC50 was 44 nM in data set [1] and > 278 µM in data set [2]. The CC50 in data set [3] was > 278 µM. In addition, the “Ratio CC50/EC50” value in data set [4] was >6318.

Consider `CCc1c(Cc2cc(C)cc(C)c2)nc(SCC(=O)c2ccc(OC)cc2)[nH]c1=O`, for which the EC50 in data set [1] was 18 nM; in data set [2], 52.8 µM; in data set [5], > 239 µM. Besides, in data set [3], the cytotoxic concentration (CC50) was ≥ 239 µM. The “Ratio CC50/EC50” value in data set [4] is listed as “>=13278”.

Usually EC50 stands for the concentration needed to bring the measured effect to its halfway point. What is called CC50 is the concentration giving 50% cytotoxicity.
